{"source": "ChEMBL document CHEMBL4680066", "about": "“Deacylcortivazol-like pyrazole regioisomers reveal a more accommodating expanded binding pocket for the glucocorticoid receptor” (RSC Med Chem, 2021)", "key": {"[1]": {"biological_target": "T1, Glucocorticoid receptor (Homo sapiens) (UniProt P04150)", "T1 sequence (whole entry)": "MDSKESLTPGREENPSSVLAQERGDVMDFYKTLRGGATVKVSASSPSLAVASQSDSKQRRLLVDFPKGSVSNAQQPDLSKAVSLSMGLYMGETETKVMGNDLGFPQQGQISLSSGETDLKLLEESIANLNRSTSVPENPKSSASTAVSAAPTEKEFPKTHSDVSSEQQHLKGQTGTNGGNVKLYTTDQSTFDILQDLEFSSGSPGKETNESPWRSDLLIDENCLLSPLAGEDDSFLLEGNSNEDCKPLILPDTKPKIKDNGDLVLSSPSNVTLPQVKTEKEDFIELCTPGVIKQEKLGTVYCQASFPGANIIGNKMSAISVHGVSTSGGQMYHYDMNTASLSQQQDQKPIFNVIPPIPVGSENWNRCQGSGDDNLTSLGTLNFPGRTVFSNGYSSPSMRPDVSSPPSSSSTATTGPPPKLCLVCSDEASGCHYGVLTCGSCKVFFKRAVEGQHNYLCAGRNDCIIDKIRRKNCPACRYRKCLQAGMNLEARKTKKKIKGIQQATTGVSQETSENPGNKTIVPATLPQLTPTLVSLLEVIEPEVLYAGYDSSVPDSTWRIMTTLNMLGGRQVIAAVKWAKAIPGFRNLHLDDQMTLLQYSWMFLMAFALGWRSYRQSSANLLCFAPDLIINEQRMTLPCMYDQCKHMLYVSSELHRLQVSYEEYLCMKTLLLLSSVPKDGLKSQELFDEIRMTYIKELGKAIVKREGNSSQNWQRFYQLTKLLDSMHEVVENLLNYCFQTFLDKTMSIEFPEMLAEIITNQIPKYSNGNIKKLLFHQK", "conditions": "HEK293T, filed as modulator, time 22.0 min; call rule not given here"}, "REH": {"tested_on": "REH", "assay": "Cytotoxicity against human REH cells overexpressing GR assessed as reduction in cell viability measured after 3 days by resazurin based assay", "assay_type": "functional", "outline": "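REH B-ALL cells (naturally GR-null) were lentivirally infected with GFP-T2A-GR, and the top 10% GFP sorted population was used. Cells grown in RPMI + 10% FBS, seeded at 9,000 cells/well in 384-well format. DMSO serial dilutions (2500 µM to 0.01 µM stocks) were diluted 1:500 and then added 1:1, giving 0.1% final DMSO. Exposure 72 h. Read-out: PrestoBlue fluorescence (Ex 560/Em 590), normalized to DMSO-only wells. EC50 by 4-parameter fit per replicate, at least 6 replicates.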"}, "Glucocorticoid receptor": {"biological_target": "T2, Glucocorticoid receptor (Homo sapiens, UniProt P04150)", "T2 sequence (P04150 whole entry)": "T1 sequence (whole entry)", "assay": "Induction of translocation of human glucocorticoid receptor expressed in HEK293T cells transduced with lentiviral vector expressing H2B-mCherry and GFP-GR assessed as effective dissociation constant measured every 130 sec for 22 mins by fluorescence imaging analysis", "assay_type": "cell-based"}, "[2]": {"conditions": "Homo sapiens, REH, 72 h, read-out: EC50"}}, "data": [{"molecule": "C[C@]12Cc3cn(-c4ccc(F)cc4)nc3C=C1CC[C@@H]1[C@@H]2[C@@H](O)C[C@@]2(C)[C@H]1CC[C@]2(O)C(=O)CO", "values": [{"measurement": "T1/2", "setting": "[1]", "value": 4.33, "unit": "min"}, {"measurement": "EC50", "setting": "REH; [2]", "value": 225, "unit": "nM"}, {"measurement": "Kd", "setting": "Glucocorticoid receptor; read-out: Kd", "value": 138, "unit": "nM"}]}, {"molecule": "COc1cccc(-n2ncc3c2C=C2CC[C@@H]4[C@H]([C@@H](O)C[C@@]5(C)[C@H]4CC[C@]5(O)C(=O)CO)[C@@]2(C)C3)c1", "values": [{"measurement": "T1/2", "setting": "[1]", "value": 4.17, "unit": "min"}, {"measurement": "EC50", "setting": "REH; [2]", "value": 346, "unit": "nM"}]}, {"molecule": "C[C@]12Cc3cn(-c4ccccc4)nc3C=C1CC[C@@H]1[C@@H]2[C@@H](O)C[C@@]2(C)[C@H]1CC[C@]2(O)C(=O)CO", "values": [{"measurement": "T1/2", "setting": "[1]", "value": 2.63, "unit": "min"}, {"measurement": "EC50", "setting": "REH; [2]", "value": 1.3, "unit": "nM"}, {"measurement": "Kd", "setting": "Glucocorticoid receptor; read-out: Kd", "value": 2.2, "unit": "nM"}]}, {"molecule": "CCCCCCn1ncc2c1C=C1CC[C@@H]3[C@H]([C@@H](O)C[C@@]4(C)[C@H]3CC[C@]4(O)C(=O)CO)[C@@]1(C)C2", "values": [{"measurement": "T1/2", "setting": "[1]", "value": 2.1, "unit": "min"}, {"measurement": "EC50", "setting": "REH; [2]", "value": 27, "unit": "nM"}, {"measurement": "Kd", "setting": "Glucocorticoid receptor; read-out: Kd", "value": 9, "unit": "nM"}]}, {"molecule": "COc1cccc(-n2cc3c(n2)C=C2CC[C@@H]4[C@H]([C@@H](O)C[C@@]5(C)[C@H]4CC[C@]5(O)C(=O)CO)[C@@]2(C)C3)c1", "values": [{"measurement": "Kd", "setting": "Glucocorticoid receptor; hek293t", "value": "Not Active"}]}, {"molecule": "C[C@]12Cc3cnn(-c4ccc(F)cc4)c3C=C1CC[C@@H]1[C@@H]2[C@@H](O)C[C@@]2(C)[C@H]1CC[C@]2(O)C(=O)CO", "values": [{"measurement": "T1/2", "setting": "[1]", "value": 2.2, "unit": "min"}, {"measurement": "EC50", "setting": "REH; [2]", "value": 1.4, "unit": "nM"}, {"measurement": "Kd", "setting": "Glucocorticoid receptor; read-out: Kd", "value": 2.6, "unit": "nM"}]}, {"molecule": "Cc1ccc(-n2cc3c(n2)C=C2CC[C@@H]4[C@H]([C@@H](O)C[C@@]5(C)[C@H]4CC[C@]5(O)C(=O)CO)[C@@]2(C)C3)cc1", "values": [{"measurement": "EC50", "setting": "REH; [2]", "value": 7270, "unit": "nM"}, {"measurement": "Kd", "setting": "Glucocorticoid receptor; read-out: Kd", "value": 883, "unit": "nM"}]}, {"molecule": "C[C@]12Cc3cnn(-c4ccccc4)c3C=C1CC[C@@H]1[C@@H]2[C@@H](O)C[C@@]2(C)[C@H]1CC[C@]2(O)C(=O)CO", "values": [{"measurement": "T1/2", "setting": "[1]", "value": 2.67, "unit": "min"}, {"measurement": "EC50", "setting": "REH; [2]", "value": 2.3, "unit": "nM"}, {"measurement": "Kd", "setting": "Glucocorticoid receptor; read-out: Kd", "value": 2.2, "unit": "nM"}]}, {"molecule": "C[C@@H]1C[C@H]2[C@@H]3CCC4=CC(=O)C=C[C@]4(C)[C@@]3(F)[C@@H](O)C[C@]2(C)[C@@]1(O)C(=O)CO", "note": "[DEXAMETHASONE]", "values": [{"measurement": "EC50", "setting": "REH; [2]", "value": 6.7, "unit": "nM"}]}, {"molecule": "CCCCCCn1cc2c(n1)C=C1CC[C@@H]3[C@H]([C@@H](O)C[C@@]4(C)[C@H]3CC[C@]4(O)C(=O)CO)[C@@]1(C)C2", "values": [{"measurement": "EC50", "setting": "REH; reh", "value": "Not Active"}]}]}
